Measurements reported in ChEMBL document CHEMBL1140927, “Discovery of N-(3-fluorophenyl)-1-[(4-([(3S)-3-methyl-1-piperazinyl]methyl)phenyl)acetyl]-4-piperidinamine (GSK962040), the first small molecule motilin receptor agonist clinical candidate” (J Med Chem, 2009).
pEC50, pIC50: −log10 of the molar value.

How the values were obtained:
[1] = Aqueous solubility of the compound; format: physicochemical; settings: aqueous medium
Cytochrome P450 3A4 [2] = target: T1, Cytochrome P450 3A4 (Homo sapiens, UniProt P08684); experiment: Inhibition of human CYP3A4 expressed in Escherichia coli using 7BQ substrate by time dependent inhibition assay; format: ADME
Motilin receptor [3] = target: T2, Motilin receptor (Homo sapiens, UniProt O43193); experiment: Agonist activity at human recombinant motilin receptor expressed in CHO cells assessed as increase in intracellular calcium by FLIPR assay; format: functional, cell-based
Outline: (§1)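 CHO-K1 cells stably transfected with human motilin receptor, grown in DMEM/HamF-12 with 10% FBS, 2 mM GlutaMAX, 1 mg/mL Geneticin; seeded 10 000 cells/well, 24 h. Loaded with Fluo 4 (2.5 µM) in Tyrodes with probenecid, 1 h at 37.5 °C. Compound top final 12 µM, 1-in-4 dilutions; fluorescence read over 1 min; max change over baseline, four-parameter logistic fit; intrinsic activity = curve maximum relative to motilin maximum.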

Motilin receptor [4] = target: T2, Motilin receptor; experiment: Intrinsic activity at human recombinant motilin receptor expressed in CHO cells relative to motilin; format: cell-based; outline: as §1
Cytochrome P450 3A4 [5] = target: T1, Cytochrome P450 3A4; experiment: Inhibition of human CYP3A4 expressed in Escherichia coli using diethoxyfluorescein substrate by time dependent inhibition assay; format: ADME
Cytochrome P450 3A4 [6] = target: T1, Cytochrome P450 3A4; experiment: Inhibition of human CYP3A4 expressed in Escherichia coli using diethoxyfluorescein substrate assessed as decrease in enzyme activity by time dependent inhibition assay; format: ADME; design: unit not given here
Rattus norvegicus = experiment: AUC (0 to t) in Sprague-Dawley rat at 5 mg/kg, po; format: ADME, organism-based, Plasma; design: dose 5 mg/kg, route oral; settings: in vivo
Outline: (§2)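 Male Sprague-Dawley rats (n = 3), HCl salt suspended in 1% w/v methylcellulose at 1 mg free base/mL, oral gavage 5 mL/kg for 5 mg free base/kg; serial blood up to 12 h (8 h in a second study); diluted blood analysed by LC/MS/MS, LLQ 5 ng/mL.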

Stomach [7] = experiment: Potentiation of electric field stimulated-rabbit gastric antrum contraction at 0.3 uM; format: functional, Oryctolagus cuniculus
Outline: (§3)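 Isolated native rabbit gastric antrum tissue. Cholinergic contractions are evoked by electrical field stimulation (EFS), and compound is added at the stated concentration. The read-out is % potentiation of EFS-evoked contractions, n = 4-8.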

Stomach [8] = experiment: Potentiation of electric field stimulated-rabbit gastric antrum contraction at 0.1 uM; format: functional, Oryctolagus cuniculus; outline: as §3
Stomach [9] = experiment: Potentiation of electric field stimulated-rabbit gastric antrum contraction at 1 uM; format: functional, Oryctolagus cuniculus; outline: as §3
[10] = Cmax in Sprague-Dawley rat at 5 mg/kg, po; format: ADME, organism-based; design: dose 5 mg/kg, route oral; settings: in vivo; outline: as §2
[11] = Tmax in Sprague-Dawley rat at 5 mg/kg, po; format: ADME, organism-based; design: dose 5 mg/kg, route oral; settings: in vivo; outline: as §2
Cytochrome P450 2D6 = Cytochrome P450 2D6 (Homo sapiens, UniProt P10635); experiment: Inhibition of human CYP2D6; format: ADME
Cytochrome P450 3A4 [12] = target: T1, Cytochrome P450 3A4; experiment: Inhibition of human CYP3A4 expressed in Escherichia coli using diethoxyfluorescein substrate measured in 25 to 30 mins by time dependent inhibition assay; format: ADME
[13] = target: Voltage-gated inwardly rectifying potassium channel KCNH2 (Homo sapiens, UniProt Q12809); experiment: Binding affinity to human ERG
Cytochrome P450 2C9 = Cytochrome P450 2C9 (Homo sapiens, UniProt P11712); experiment: Inhibition of human CYP2C9; format: ADME
Cytochrome P450 3A4 [14] = target: T1, Cytochrome P450 3A4; experiment: Inhibition of human CYP3A4 expressed in Escherichia coli using diethoxyfluorescein substrate measured in 0 to 5 mins by time dependent inhibition assay; format: ADME
Cytochrome P450 2C19 = Cytochrome P450 2C19 (Homo sapiens, UniProt P33261); experiment: Inhibition of human CYP2C19; format: ADME
Stomach [15] = experiment: Potentiation of electric field stimulated-rabbit gastric antrum contraction at 3 uM; format: functional, Oryctolagus cuniculus
Outline: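 Isolated rabbit gastric antrum; cholinergic contractions evoked by electrical field stimulation, compound response expressed as % potentiation of EFS-evoked contraction, n = 4-8.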

Cytochrome P450 1A2 = target: T3, Cytochrome P450 1A2 (Homo sapiens, UniProt P05177); experiment: Inhibition of human CYP1A2; format: ADME
T3 sequence (P05177 whole entry): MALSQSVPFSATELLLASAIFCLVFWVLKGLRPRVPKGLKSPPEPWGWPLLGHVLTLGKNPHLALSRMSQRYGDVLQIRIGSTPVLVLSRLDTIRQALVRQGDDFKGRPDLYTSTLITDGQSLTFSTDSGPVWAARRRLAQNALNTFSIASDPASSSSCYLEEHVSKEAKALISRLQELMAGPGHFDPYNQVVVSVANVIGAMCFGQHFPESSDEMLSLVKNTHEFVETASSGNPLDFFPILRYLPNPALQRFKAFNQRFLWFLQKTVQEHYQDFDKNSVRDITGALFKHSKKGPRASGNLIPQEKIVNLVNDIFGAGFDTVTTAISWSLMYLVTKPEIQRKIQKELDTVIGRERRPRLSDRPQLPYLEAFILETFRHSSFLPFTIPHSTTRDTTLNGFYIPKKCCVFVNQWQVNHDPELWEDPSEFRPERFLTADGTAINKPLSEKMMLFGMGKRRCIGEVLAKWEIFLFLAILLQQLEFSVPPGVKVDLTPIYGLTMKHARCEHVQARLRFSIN

[16] = Oral bioavailability in Beagle dog; format: ADME, organism-based, Canis lupus familiaris; settings: in vivo
Outline: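 Three dogs, two study days 7 days apart: 1 h IV infusion of 2 mg free base/kg in 0.9% saline (0.4 mg/mL, 5 mL/kg/h), then same dogs oral gavage 5 mg free base/kg in 1% methylcellulose (1 mg/mL, 5 mL/kg); serial blood up to 30 h; LC/MS/MS, LLQ 5 ng/mL.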

[17] = Protein binding in human plasma; format: ADME, cell-free; settings: read-out: PPB (converted)
[18] = Protein binding in rat plasma; format: ADME, cell-free; settings: read-out: PPB (converted)
[19] = Half life in rabbit gastric antrum native tissue at 3 uM; format: ADME, tissue-based, Oryctolagus cuniculus, Stomach
[20] = Oral bioavailability in Sprague-Dawley rat; format: ADME, organism-based; settings: in vivo
Outline: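 Male Sprague-Dawley rats (n = 3), two study days 2 days apart: 1 h IV infusion of 1 mg free base/kg in 0.9% saline (0.2 mg/mL, 5 mL/kg/h), then oral gavage 5 mg free base/kg in 1% methylcellulose; serial blood up to 12 h; LC/MS/MS, LLQ 5 ng/mL.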

[21] = target: Growth hormone secretagogue receptor type 1 (Homo sapiens, UniProt Q92847); experiment: Agonist activity at human Ghrelin receptor; format: functional
Sequence of Growth hormone secretagogue receptor type 1 (Q92847 whole entry): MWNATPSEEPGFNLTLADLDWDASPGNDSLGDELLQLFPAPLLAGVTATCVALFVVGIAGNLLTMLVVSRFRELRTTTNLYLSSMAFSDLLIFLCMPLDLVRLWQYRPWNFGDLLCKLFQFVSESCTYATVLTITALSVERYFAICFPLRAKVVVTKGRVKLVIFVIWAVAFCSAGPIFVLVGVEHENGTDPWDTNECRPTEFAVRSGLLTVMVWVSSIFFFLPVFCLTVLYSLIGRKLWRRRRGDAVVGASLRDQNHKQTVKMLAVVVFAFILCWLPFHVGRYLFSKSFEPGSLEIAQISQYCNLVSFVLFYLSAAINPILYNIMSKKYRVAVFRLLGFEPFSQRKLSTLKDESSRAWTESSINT

T2 sequence (O43193 whole entry): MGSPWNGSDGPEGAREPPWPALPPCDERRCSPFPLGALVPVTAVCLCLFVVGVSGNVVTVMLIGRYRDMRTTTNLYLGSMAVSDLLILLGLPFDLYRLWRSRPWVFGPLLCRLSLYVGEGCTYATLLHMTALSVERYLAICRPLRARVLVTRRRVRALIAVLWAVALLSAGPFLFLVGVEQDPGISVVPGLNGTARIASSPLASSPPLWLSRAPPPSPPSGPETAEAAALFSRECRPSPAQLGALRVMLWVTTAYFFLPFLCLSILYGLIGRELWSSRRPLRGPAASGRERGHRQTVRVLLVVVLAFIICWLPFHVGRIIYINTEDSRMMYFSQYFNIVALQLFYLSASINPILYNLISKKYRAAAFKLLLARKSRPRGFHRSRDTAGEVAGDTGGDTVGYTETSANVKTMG
T1 sequence (P08684 whole entry): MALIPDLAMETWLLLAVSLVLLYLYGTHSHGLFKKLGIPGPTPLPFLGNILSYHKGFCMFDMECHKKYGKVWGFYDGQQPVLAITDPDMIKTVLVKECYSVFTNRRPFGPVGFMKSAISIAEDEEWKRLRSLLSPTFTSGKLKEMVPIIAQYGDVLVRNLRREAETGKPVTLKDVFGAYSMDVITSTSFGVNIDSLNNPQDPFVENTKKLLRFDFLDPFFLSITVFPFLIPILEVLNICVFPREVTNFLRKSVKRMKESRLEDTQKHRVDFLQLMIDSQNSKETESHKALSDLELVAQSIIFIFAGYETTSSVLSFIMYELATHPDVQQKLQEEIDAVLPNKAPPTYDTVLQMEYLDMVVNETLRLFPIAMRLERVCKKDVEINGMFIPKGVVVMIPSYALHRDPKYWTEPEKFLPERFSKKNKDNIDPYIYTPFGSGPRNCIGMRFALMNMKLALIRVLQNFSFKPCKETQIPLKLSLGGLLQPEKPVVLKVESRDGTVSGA
Sequence of Cytochrome P450 2C9 (P11712 whole entry): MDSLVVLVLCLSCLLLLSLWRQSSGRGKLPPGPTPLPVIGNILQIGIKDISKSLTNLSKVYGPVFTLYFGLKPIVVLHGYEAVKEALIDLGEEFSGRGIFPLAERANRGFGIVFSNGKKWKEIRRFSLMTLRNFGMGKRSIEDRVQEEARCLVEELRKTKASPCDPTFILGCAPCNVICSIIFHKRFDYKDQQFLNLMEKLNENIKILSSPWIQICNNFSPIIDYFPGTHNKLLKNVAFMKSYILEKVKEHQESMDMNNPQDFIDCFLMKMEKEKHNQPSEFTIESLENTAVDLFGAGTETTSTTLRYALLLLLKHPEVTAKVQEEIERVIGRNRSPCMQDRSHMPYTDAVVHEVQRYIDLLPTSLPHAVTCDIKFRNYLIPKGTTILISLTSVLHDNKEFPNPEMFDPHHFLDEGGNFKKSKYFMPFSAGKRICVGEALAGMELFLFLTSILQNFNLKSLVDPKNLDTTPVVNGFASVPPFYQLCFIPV
Sequence of Voltage-gated inwardly rectifying potassium channel KCNH2 (Q12809 whole entry): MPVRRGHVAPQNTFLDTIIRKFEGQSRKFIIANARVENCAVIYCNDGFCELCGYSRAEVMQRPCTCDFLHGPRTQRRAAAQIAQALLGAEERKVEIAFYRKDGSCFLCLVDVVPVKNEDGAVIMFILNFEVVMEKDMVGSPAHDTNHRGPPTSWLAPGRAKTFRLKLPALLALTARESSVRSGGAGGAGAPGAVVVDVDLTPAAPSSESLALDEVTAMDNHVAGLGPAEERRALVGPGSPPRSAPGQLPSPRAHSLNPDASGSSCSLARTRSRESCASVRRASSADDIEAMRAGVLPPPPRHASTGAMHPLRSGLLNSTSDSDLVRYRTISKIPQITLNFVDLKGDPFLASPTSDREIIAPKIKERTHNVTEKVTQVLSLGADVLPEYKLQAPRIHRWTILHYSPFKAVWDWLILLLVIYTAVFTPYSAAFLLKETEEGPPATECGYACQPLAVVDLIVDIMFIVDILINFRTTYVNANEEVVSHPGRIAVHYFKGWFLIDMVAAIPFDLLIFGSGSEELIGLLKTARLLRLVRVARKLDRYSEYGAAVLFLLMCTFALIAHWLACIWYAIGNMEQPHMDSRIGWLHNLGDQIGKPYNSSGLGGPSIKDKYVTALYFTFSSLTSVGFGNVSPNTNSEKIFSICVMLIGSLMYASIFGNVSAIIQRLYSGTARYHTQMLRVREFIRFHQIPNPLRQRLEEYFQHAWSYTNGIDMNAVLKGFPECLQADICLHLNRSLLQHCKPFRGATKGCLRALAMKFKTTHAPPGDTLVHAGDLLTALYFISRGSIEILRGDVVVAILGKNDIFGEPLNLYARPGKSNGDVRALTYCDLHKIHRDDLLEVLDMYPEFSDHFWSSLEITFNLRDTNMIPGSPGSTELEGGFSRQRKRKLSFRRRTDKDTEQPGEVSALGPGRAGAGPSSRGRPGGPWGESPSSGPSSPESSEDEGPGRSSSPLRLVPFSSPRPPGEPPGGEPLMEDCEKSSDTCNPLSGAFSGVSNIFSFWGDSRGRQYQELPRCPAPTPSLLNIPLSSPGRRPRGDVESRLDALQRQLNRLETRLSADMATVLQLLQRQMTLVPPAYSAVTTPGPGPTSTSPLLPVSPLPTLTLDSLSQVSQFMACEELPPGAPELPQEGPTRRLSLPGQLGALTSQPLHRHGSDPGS
Sequence of Cytochrome P450 2D6 (P10635 whole entry): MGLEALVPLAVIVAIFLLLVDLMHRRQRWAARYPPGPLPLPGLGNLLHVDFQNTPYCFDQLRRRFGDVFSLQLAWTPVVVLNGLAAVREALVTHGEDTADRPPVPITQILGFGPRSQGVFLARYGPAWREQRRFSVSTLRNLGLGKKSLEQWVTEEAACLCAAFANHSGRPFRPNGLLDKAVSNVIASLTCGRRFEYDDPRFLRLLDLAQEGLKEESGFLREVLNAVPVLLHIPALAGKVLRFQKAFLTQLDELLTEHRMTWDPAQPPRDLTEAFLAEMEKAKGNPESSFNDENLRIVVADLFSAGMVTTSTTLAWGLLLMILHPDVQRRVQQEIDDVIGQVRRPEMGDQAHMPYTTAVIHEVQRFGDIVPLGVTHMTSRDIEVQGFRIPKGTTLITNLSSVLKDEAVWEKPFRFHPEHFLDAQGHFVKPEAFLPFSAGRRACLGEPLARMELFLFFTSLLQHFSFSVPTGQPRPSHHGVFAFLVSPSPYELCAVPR
Sequence of Cytochrome P450 2C19 (P33261 whole entry): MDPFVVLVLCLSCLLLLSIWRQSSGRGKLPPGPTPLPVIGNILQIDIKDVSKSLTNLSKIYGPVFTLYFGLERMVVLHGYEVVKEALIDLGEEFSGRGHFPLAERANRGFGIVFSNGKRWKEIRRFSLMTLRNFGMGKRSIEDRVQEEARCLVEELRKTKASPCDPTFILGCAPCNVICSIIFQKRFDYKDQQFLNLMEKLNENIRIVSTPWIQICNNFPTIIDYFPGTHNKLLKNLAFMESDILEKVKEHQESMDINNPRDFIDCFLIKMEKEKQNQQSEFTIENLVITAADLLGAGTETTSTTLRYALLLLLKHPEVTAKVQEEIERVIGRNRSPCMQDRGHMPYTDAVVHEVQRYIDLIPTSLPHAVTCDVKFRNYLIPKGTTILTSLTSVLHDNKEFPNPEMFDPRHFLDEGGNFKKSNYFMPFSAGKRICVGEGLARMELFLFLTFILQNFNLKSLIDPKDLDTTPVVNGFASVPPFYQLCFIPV

C[C@@H]1CN(Cc2ccc(-c3cccnc3C(=O)N3CCC(Nc4ccc(F)cc4)CC3)cc2)C[C@H](C)N1.Cl
solubility [1]: ≥ 1 µg/mL

C[C@@H]1CN(Cc2ccc(CC(=O)N3CCC(Nc4ccc(F)cc4)CC3)cc2)C[C@H](C)N1
pIC50 (Cytochrome P450 3A4 [2]): 4.23
pEC50 (Motilin receptor [3]): 7.40
Intrinsic activity (Motilin receptor [4]): 0.9
pIC50 (Cytochrome P450 3A4 [5]): 4.39
Activity (Cytochrome P450 3A4 [6]): 2.7

C[C@H]1CN(Cc2ccc(CC(=O)N3CCC(Nc4cccc(C#N)c4)CC3)cc2)CCN1
AUC (Rattus norvegicus): 2.8 kg·min/L
pIC50 (Cytochrome P450 3A4 [2]): 4.24
Activity (Stomach [7]): 218%
Activity (Stomach [8]): 98%
Activity (Stomach [9]): 462%
pEC50 (Motilin receptor [3]): 8.40
Cmax [10]: 200 nM
Intrinsic activity (Motilin receptor [4]): 1.1
pIC50 (Cytochrome P450 3A4 [5]): 4.44
Tmax [11]: 4 h
Activity (Cytochrome P450 3A4 [6]): 2

C[C@@H]1CN(Cc2ccc(CCC(=O)N3CCC(Nc4ccc(F)cc4)CC3)cc2)C[C@H](C)N1
pEC50 (Motilin receptor [3]): 7.30
Intrinsic activity (Motilin receptor [4]): 0.9

C[C@H]1CN(Cc2ccc(CCC(=O)N3CCC(Nc4ccc(F)cc4)CC3)cc2)CCN1
pEC50 (Motilin receptor [3]): 7.20
Intrinsic activity (Motilin receptor [4]): 1.2

CC[C@H](C)[C@H](NC(=O)[C@@H]1CCCN1C(=O)[C@@H](NC(=O)[C@@H](N)Cc1ccccc1)C(C)C)C(=O)N[C@@H](Cc1ccccc1)C(=O)N[C@H](C(=O)N[C@@H](Cc1ccc(O)cc1)C(=O)NCC(=O)N[C@@H](CCC(=O)O)C(=O)N[C@@H](CC(C)C)C(=O)N[C@@H](CCC(N)=O)C(=O)N[C@@H](CCCNC(=N)N)C(=O)N[C@@H](CCSC)C(=O)N[C@@H](CCC(N)=O)C(=O)N[C@@H](CCC(=O)O)C(=O)N[C@@H](CCCCN)C(=O)N[C@@H](CCC(=O)O)C(=O)N[C@@H](CCCNC(=N)N)C(=O)N[C@@H](CC(N)=O)C(=O)N[C@@H](CCCCN)C(=O)NCC(=O)N[C@@H](CCC(N)=O)C(=O)O)[C@@H](C)O
pEC50 (Motilin receptor [3]): 10.40
Intrinsic activity (Motilin receptor [4]): 1

C[C@@H]1CN(Cc2ccc(-c3cccnc3C(=O)N3CCC(Nc4ccc(F)cc4)CC3)cc2)C[C@H](C)N1
pIC50 (Cytochrome P450 2D6): < 4.64
pIC50 (Cytochrome P450 3A4 [12]): 5.85
pIC50 [13]: < 4.50
pIC50 (Cytochrome P450 2C9): < 4.64
pIC50 (Cytochrome P450 3A4 [14]): 4.70
pIC50 (Cytochrome P450 2C19): < 4.64
Activity (Stomach [15]): 343%
pEC50 (Motilin receptor [3]): 8.40
pIC50 (Cytochrome P450 1A2): < 4.64

C[C@H]1CN(Cc2ccc(CC(=O)N3CCC(Nc4cccc(F)c4)CC3)cc2)CCN1 [CAMICINAL]
bioavailability [16]: 51%
pIC50 (Cytochrome P450 2D6): 4.47
AUC (Rattus norvegicus): 12 kg·min/L
Activity (Stomach [7]): 53%
pIC50 [13]: 4.80
pIC50 (Cytochrome P450 2C9): < 4.00
Activity (Stomach [9]): 108%
fraction unbound [17]: 0.17
pIC50 (Cytochrome P450 2C19): < 4.00
fraction unbound [18]: 0.37
Activity (Stomach [15]): 248%
pEC50 (Motilin receptor [3]): 7.90
Cmax [10]: 400 nM
half-life at 3 µM [19]: 0.782 h
pIC50 (Cytochrome P450 1A2): < 4.00
Tmax [11]: 2 h
Activity (Cytochrome P450 3A4 [6]): 1.4
bioavailability [20]: 48%
pEC50 [21]: < 6.00

C[C@@H]1CN(Cc2ccc(CC(=O)N3CCC(Nc4cccc(F)c4)CC3)cc2)CCN1
pEC50 (Motilin receptor [3]): 7.70
Intrinsic activity (Motilin receptor [4]): 0.7
